Reference: ChEMBL document CHEMBL2440044, “Synthesis and anti-tumor activity of carbohydrate analogues of the tetrahydrofuran containing acetogenins” (Bioorg Med Chem, 2013)
pIC50: −log10 of the molar value.

These compounds were tested on PC-3 (assay: Cytotoxicity against human PC3 cells after 48 hrs by Cell titer Glo assay). Conditions: PC-3, 48 h.
Type: functional, cell-based
Summary of the method: (§1)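 Cells grown in medium with 10% FBS and penicillin-streptomycin: DMEM for HeLa, MDA-MB231 and PC-3, RPMI for Jurkat. Compounds were taken from 20 mM DMSO stocks and serially diluted in medium at 37 °C. Cells were exposed for 48 h. Viability was read as ATP luminescence and normalized to untreated control (% viability). IC50 came from dose-response curve fits; each was run three times and given as mean ± SD.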
Compound CCCCCCCCCCCOC[C@H]1O[C@H](OCCCCCCCCCCCC[C@@H](O)CC2=C[C@H](C)OC2=O)C[C@@H](O)[C@@H]1O has a pIC50 of 4.36. With CCCCCCCCCCCOC[C@@H]1CC[C@H](O)[C@@H](OCCCCCCCCCCCC[C@@H](O)CC2=C[C@H](C)OC2=O)O1 the pIC50 was 4.54. With CCCCCCCCCCCOC[C@@H]1C[C@H](O)[C@H](O)[C@@H](OCCCCCCCCCCCC[C@@H](O)CC2=C[C@H](C)OC2=O)O1 the pIC50 was 4.28. In the case of CCCCCCCCCCCOC[C@H]1O[C@H](OCCCCCCCCCCCC[C@@H](O)CC2=C[C@H](C)OC2=O)[C@@H](O)[C@@H](O)[C@@H]1O, the pIC50 was 4.49. CCCCCCCCCCCC[C@@H](O)[C@H]1CC[C@H]([C@H](O)CCCCC[C@@H](O)CCCCCCC2=C[C@H](C)OC2=O)O1 was tested, and the pIC50 was 4.37.

These compounds were tested on MDA-MB-231 (assay: Cytotoxicity against human MDA-MB-231 cells after 48 hrs by Cell titer Glo assay). Conditions: MDA-MB-231, 48 h.
Type: functional, cell-based
Summary of the method: as §1
CCCCCCCCCCCO[C@H]1[C@@H](O)[C@@H](CO)O[C@@H](OCCCCCCCCCCCC[C@@H](O)CC2=C[C@H](C)OC2=O)[C@@H]1O showed a pIC50 of 4.13. CCCCCCCCCCCOC[C@H]1O[C@H](OCCCCCCCCCCCC[C@@H](O)CC2=C[C@H](C)OC2=O)C[C@@H](O)[C@@H]1O showed a pIC50 of 4.77. CCCCCCCCCCCOC[C@@H]1CC[C@H](O)[C@@H](OCCCCCCCCCCCC[C@@H](O)CC2=C[C@H](C)OC2=O)O1 gave a pIC50 of 4.66. In the case of CCCCCCCCCCCOC[C@@H]1C[C@H](O)[C@H](O)[C@@H](OCCCCCCCCCCCC[C@@H](O)CC2=C[C@H](C)OC2=O)O1, the pIC50 was 4.44. Compound CCCCCCCCCCCOC[C@H]1O[C@H](OCCCCCCCCCCCC[C@@H](O)CC2=C[C@H](C)OC2=O)[C@@H](O)[C@@H](O)[C@@H]1O has a pIC50 of 4.67. CCCCCCCCCCCC[C@@H](O)[C@H]1CC[C@H]([C@H](O)CCCCC[C@@H](O)CCCCCCC2=C[C@H](C)OC2=O)O1 gave a pIC50 of 4.47.

The compounds below were run on HeLa (assay: Cytotoxicity against human HeLa cells after 48 hrs by Cell titer Glo assay). Conditions: not given.
Type: functional, cell-based
Summary of the method: as §1
CCCCCCCCCCCO[C@H]1[C@@H](O)[C@@H](CO)O[C@@H](OCCCCCCCCCCCC[C@@H](O)CC2=C[C@H](C)OC2=O)[C@@H]1O was tested, and the pIC50 was 4.30. CCCCCCCCCCCOC[C@H]1O[C@H](OCCCCCCCCCCCC[C@@H](O)CC2=C[C@H](C)OC2=O)C[C@@H](O)[C@@H]1O was tested, and the pIC50 was 4.79. For CCCCCCCCCCCOC[C@@H]1CC[C@H](O)[C@@H](OCCCCCCCCCCCC[C@@H](O)CC2=C[C@H](C)OC2=O)O1, the pIC50 was 4.86. With CCCCCCCCCCCOC[C@@H]1C[C@H](O)[C@H](O)[C@@H](OCCCCCCCCCCCC[C@@H](O)CC2=C[C@H](C)OC2=O)O1 the pIC50 was 4.63. For CCCCCCCCCCCOC[C@H]1O[C@H](OCCCCCCCCCCCC[C@@H](O)CC2=C[C@H](C)OC2=O)[C@@H](O)[C@@H](O)[C@@H]1O, the pIC50 was 4.82. For CCCCCCCCCCCC[C@@H](O)[C@H]1CC[C@H]([C@H](O)CCCCC[C@@H](O)CCCCCCC2=C[C@H](C)OC2=O)O1, the pIC50 was 4.68.

What follows are compounds tested on Jurkat (assay: Cytotoxicity against human Jurkat cells after 48 hrs by Cell titer Glo assay). Conditions: not given.
Type: functional, cell-based
Summary of the method: as §1
Work on CCCCCCCCCCCO[C@H]1[C@@H](O)[C@@H](CO)O[C@@H](OCCCCCCCCCCCC[C@@H](O)CC2=C[C@H](C)OC2=O)[C@@H]1O yielded a pIC50 of 4.11. CCCCCCCCCCCOC[C@H]1O[C@H](OCCCCCCCCCCCC[C@@H](O)CC2=C[C@H](C)OC2=O)C[C@@H](O)[C@@H]1O gave a pIC50 of 4.88. CCCCCCCCCCCOC[C@@H]1CC[C@H](O)[C@@H](OCCCCCCCCCCCC[C@@H](O)CC2=C[C@H](C)OC2=O)O1 was tested, and the pIC50 was 4.97. CCCCCCCCCCCOC[C@@H]1C[C@H](O)[C@H](O)[C@@H](OCCCCCCCCCCCC[C@@H](O)CC2=C[C@H](C)OC2=O)O1 was tested, and the pIC50 was 4.71. CCCCCCCCCCCOC[C@H]1O[C@H](OCCCCCCCCCCCC[C@@H](O)CC2=C[C@H](C)OC2=O)[C@@H](O)[C@@H](O)[C@@H]1O was tested, and the pIC50 was 5.00. Work on CCCCCCCCCCCC[C@@H](O)[C@H]1CC[C@H]([C@H](O)CCCCC[C@@H](O)CCCCCCC2=C[C@H](C)OC2=O)O1 yielded a pIC50 of 4.75.
